Bioassay records deposited in PubChem BioAssay by several laboratories.
CSC inhib – cancer stem cell viability inhibitors, primary screen, luminescence; AID 2717, 2010; inhibition, % at 7.5 µM; cancer stem cell-like cells viability; actives 1.1% (n = 300,000); in the data active = inhibition above about 75%; inconclusive = no clear call, values can overlap the other calls; tested in HMLE shEcad cells
Calb FLC – C. albicans growth inhibition with fluconazole, primary screen, CaCi-2 strain, Alamar Blue fluorescence; C. albicans CaCi-2 (fluconazole-resistant clinical isolate) + fluconazole, 48 h; growth inhibition, % (no concentration beside the values); actives 0.57% (n = 300,000);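 active = growth inhibition above about 58% in most replicates, limit read from the data, passing the limit was not always enough; inconclusive = exactly half the replicates above a set limit; inactive = most replicates below a set limit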;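 note: all wells also contain fluconazole at 8 µg/ml as a sub-toxic cotreatment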
T cruzi inh – inhibitors of intracellular T. cruzi growth, primary screen, luminescence, NIH3T3 host cells; T. cruzi beta-gal in NIH3T3, 90 h; inhibition, % (test concentration not listed); actives 1.4% (n = 300,000); AID 1885, 2009;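 active = mean inhibition across valid replicates above about 55%, limit read from the data; inconclusive = mean below that limit but half or more replicates reach it; inactive = mean below it, under half of replicates reach it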;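 note: signal also drops with host cell toxicity which is not excluded here; higher percent means less beta-gal luminescence so fewer parasites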
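System – NIH/3T3 host cells with β-galactosidase reporter T. cruzi · Doses – single 50 nL compound addition per well in DMSO · Reagent – 5000 T. cruzi trypomastigotes/well · Medium – Low-serum DMEM with 2% FBS · Timing – ≥90 h infection period, 3 h prior cell attachment · Evaluation – parasite load inhibition, % · Technique – GalScreen luminescence, 60 min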
Beta cell apopt – inhibitors of cytokine-induced beta cell apoptosis, primary screen, luminescence; INS-1E cytokine-induced death, ATP luminescence, 48 h; percent of positive-control rescue, neutral wells zero; protection from apoptosis, % (test concentration not listed); actives 0.8% (n = 300,000); AID 435005, 2010;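 active = Every replicate reaches about 75%, or at least half do and their mean reaches it too, limit read from the data; inconclusive = At least half of replicates reach the limit but their mean does not; inactive = Under half of replicates reach the limit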;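 note: higher means more ATP so stronger rescue from cytokine killing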
TAG inh – inhibitors of triacylglycerol accumulation, primary screen, cell-based, uHTS, fluorescence, H9c2. H9c2 cells, Nile Red lipid (TAG) fluorescence; cells loaded with 200 µM oleic acid. inhibition, % at 12.5 µM. actives 0.66% (n = 230,000);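 active = pattern-corrected inhibition of lipid staining of at least 50% with the nuclear-stain viability signal not falling by more than 50%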
Bfl-1 A1 inh – caspase 3/7 activation in MEF A1-2A-BIM cells, primary screen, A1 inhibitor project, cell-based, luminescence, HTS | Caspase-Glo 3/7 luminescence, 3 h; percent of clofoctol response, vehicle zero | AID 2462, 2010 | caspase activation, % (concentration not given with the values) | actives 0.066% (n = 330,000);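 active = over half of replicate activation scores above 10%, or exactly half above 10 with the replicate mean above 10; inconclusive = replicate mean below 10 yet half the replicates above 10; inactive = over half of replicates below 10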
Each line names hits and unclear results; the compound was inactive in the other large screens. The list is not random: actives were taken first. Their share in the collection is about 3.1%.

CCCN1C(C)C(C(=O)OCC)=CN(Cc2ccc(Br)cc2)S1(=O)=O (stereo not given)	none (no result: CSC inhib, Calb FLC, T cruzi inh, Beta cell apopt, Bfl-1 A1 inh)
NS(=O)(=O)c1ccc(Nc2nc(-c3cccc([N+](=O)[O-])c3)cs2)cc1	T cruzi inh 58
COc1cccc(CN2CC(C(=O)NCCOc3cccnc3)CCC2=O)c1 (stereo not given)	none (no result: CSC inhib, Beta cell apopt, TAG inh, Bfl-1 A1 inh)
CCN(CC)c1nc(-c2ccccc2)ncc1S(=O)(=O)c1ccc(C)cc1	T cruzi inh 58.3
O=C(Nc1ccc(-c2nc3cc(NC(=O)c4cccs4)ccc3o2)cc1)c1cccs1	Bfl-1 A1 inh 17.4 (no result: TAG inh)
COc1ccc(CCC(=O)N2CCN(S(=O)(=O)c3ccc(OC(F)(F)F)cc3)CC2)cc1	none (no result: Calb FLC, T cruzi inh)
CC(C)(C)c1cc[n+](C2=C([O-])c3ccccc3C(=O)/C2=N\S(=O)(=O)c2cccs2)cc1	Beta cell apopt 107, TAG inh 64
COc1cccc(NC(=S)N2CCC(c3ccc(C)cc3)C2)c1 (stereo not given)	none (no result: TAG inh)
Cc1nn(C)c(C)c1C1Nc2ccccc2C(=O)N1O (stereo not given)	none
Cc1ccc(NS(=O)(=O)c2ccc3c(c2)CCN3C(=O)CCC(=O)O)cc1Cl	none (no result: TAG inh)
CCCCn1c(/C=N/Nc2nc3ccccc3[nH]2)nc2ccccc21	Beta cell apopt 75.9 (no result: CSC inhib, TAG inh)
CC(C)c1ccc(N=c2c([N+](=O)[O-])nn(-c3ccc4c(c3)OCCO4)n2O)cc1	none (no result: TAG inh)
Cc1cc(C(C#N)c2ccc(Cl)cc2)c(Cl)cc1NC(=O)c1cc(I)cc(I)c1O (stereo not given)	CSC inhib 96, Bfl-1 A1 inh 5.8
CCOc1ccc(/C=C/C(O)=C2/C(=O)N(C)C3(C)CC2c2ccccc2O3)cc1OC (stereo not given)	CSC inhib 78.3
COc1ccc(CCCC(=O)N/N=C/c2cccc(OC)c2O)cc1C	CSC inhib 113 (no result: TAG inh)
O=C(O)CCCCCCCCCCP(=O)(c1ccccc1)c1ccccc1	none
Cc1cc2ccccc2n1CCNC(=O)COc1ccccc1	T cruzi inh 57.6
CCOc1ccc(NC(=O)CCSc2nc3c(c(CC)c2C#N)C(=O)CC(C)(C)C3)cc1	T cruzi inh 55
Cc1c(NC(=O)c2ccc(NC(=O)C3CC3)cc2)cccc1C(=O)O	none
COc1ccc2c(ccc[n+]2CC(=O)c2ccc(C)cc2)c1	none
CCCS(=O)(=O)NC(=O)C1(C)CCN(C(=O)c2ccc(F)c(C)c2)C1 (stereo not given)	none (no result: CSC inhib, Calb FLC, T cruzi inh, Beta cell apopt, Bfl-1 A1 inh)
O=C(NCC1CCCO1)c1ccc([N+](=O)[O-])s1 (stereo not given)	T cruzi inh 67 (no result: TAG inh)
O=C(Nc1ccc([N+](=O)[O-])cc1)Nc1ccc(Cl)cc1F	Beta cell apopt 108.3
CCOC(=O)C1=C(N)Oc2ccc3ccccc3c2C1c1ccc(O)cc1 (stereo not given)	none
Cc1nc(C)c(C(=O)N/N=C/c2cc(Br)ccc2O)s1	Calb FLC 89.0, Beta cell apopt 80.5
CCOC(=O)C(=Cc1ccc(F)cc1)C(=O)OCC	CSC inhib 96 (no result: TAG inh)
C=CC[C@H](CC(=O)NCCO)C(=O)NC[C@@H](OC(=O)[C@@H](CC=C)CC(=O)OC(C)(C)C)c1ccccc1	none (no result: Calb FLC, T cruzi inh)
Cc1ccccc1/C=N/Nc1ccnc2cc(Cl)ccc12	CSC inhib 83.6, T cruzi inh 60.5, Beta cell apopt 95.3 (no result: TAG inh)
CCOC(=O)N1CCC(NC(=O)c2ccc3c(c2)N(C)C(=O)/C(=C/c2cccc(OC)c2)S3)CC1	none (no result: TAG inh)
N#C/C(=C(/O)CCl)c1nc2ccccc2[nH]1	CSC inhib 79.0
COc1ccccc1N1CCN(C2CCCN(C(=O)c3cc(C(C)C)on3)C2)CC1 (stereo not given)	none (no result: CSC inhib, Calb FLC, T cruzi inh, Beta cell apopt, Bfl-1 A1 inh)
COc1ccccc1Cn1c(/C=C/c2ccccc2)nc2ccccc21	none (no result: TAG inh)
CN(CCc1ccccn1)Cc1ccc(Cl)c(Cl)c1	T cruzi inh 62
CCOC(=O)C(=O)NNc1ccc(C)cc1	CSC inhib 102, T cruzi inh inconclusive
Cc1snc(S(=O)(=O)/C(C#N)=N\Nc2ccccc2)c1C#N	none (no result: TAG inh)
Oc1cccc(/C=C/c2ccc3cccc(O)c3n2)c1	CSC inhib 87 (no result: TAG inh)
Cc1ccccc1Nc1c(-c2ccccn2)nc2c(C)cccn12	Beta cell apopt 96
COc1ccc(CN2CCCC(C(=O)Nc3cccc(-n4cccn4)c3)C2)cc1 (stereo not given)	none (no result: TAG inh)
CC1CCCCC1NC(=O)CN1C(=O)NC(C)(c2cccc(Br)c2)C1=O (stereo not given)	none (no result: CSC inhib, Calb FLC, T cruzi inh, Beta cell apopt, Bfl-1 A1 inh)
Cc1ccc(C(=O)NNCC(=O)Nc2ccc(Cl)cc2F)cc1	none (no result: Calb FLC, T cruzi inh)
CCCn1c(SCC(=O)NC2CCC(C)CC2)n[nH]c1=O (stereo not given)	none (no result: Calb FLC, T cruzi inh)
CCN(CC)CCNC(=O)c1nn(-c2ccc(C)cc2)c(=O)c2c1c1ccccc1n2C	T cruzi inh 60
O=C(Nc1ccc(-c2noc(-c3cccs3)n2)cc1)c1cccnc1	Beta cell apopt 98.8
C/C(=N\NC(=O)c1cccc(N/N=C(\C)c2cc(O)ccc2O)c1)c1cc(O)ccc1O	Calb FLC 103
O=C(c1cccc(S(=O)(=O)N2CCCC2)c1)N1CCN(S(=O)(=O)c2cccc(Cl)c2)CC1	none (no result: CSC inhib, Calb FLC, T cruzi inh, Beta cell apopt, Bfl-1 A1 inh)
c1ccc2c(c1)CC/C2=N/Nc1nc2ccccc2[nH]1	T cruzi inh 66.9 (no result: CSC inhib, Beta cell apopt)
CCC[C@@H](CN1CCC[C@H]1CN1C(N)=NC[C@@H]1Cc1ccccc1)N1C[C@@H]([C@H](C)CC)N(CCCC2CCCC2)C1=N	Beta cell apopt 100.6 (no result: CSC inhib, Calb FLC, T cruzi inh)
Cc1cc(C(=O)N/N=C/c2cc(Br)ccc2OC(=O)c2ccccc2)n[nH]1	Beta cell apopt 100.1 (no result: Calb FLC, T cruzi inh)
Cc1cccc(-c2cccc(NC(=O)C3CCCN(C(=O)c4ocnc4C)C3)c2)c1 (stereo not given)	none
Cc1cc(O)c(Sc2ccc(Cl)cc2)c(=O)[nH]1	none
COc1ccc(Cc2noc(CN3CCN(C4CCc5ccccc5C4)CC3)n2)cc1OC (stereo not given)	T cruzi inh 57 (no result: Beta cell apopt, TAG inh)
Cc1ccc(OCc2cc(C(=O)NCc3cnn(-c4cccc(F)c4)c3)no2)cn1	Calb FLC 78 (no result: TAG inh)
CCOc1cc(/C=N\NC(=O)c2ccc(NC(=O)C(C)(C)C)cc2)ccc1OC(=O)c1ccc(C)cc1	none
COc1ccc(F)cc1C(=O)C1CCCN(Cc2cnc(N3CCCC3)s2)C1 (stereo not given)	T cruzi inh 57
CC(C)(C)c1ccc(O)c(O)c1	CSC inhib 86.3 (no result: Calb FLC, T cruzi inh, TAG inh)
CN1/C(=C\C(=O)COC(=O)c2ccc(O)c(O)c2)C(C)(C)c2ccccc21	Beta cell apopt 95 (no result: TAG inh)
